In brackets after ≈: the same amount, converted by molar mass.
What was measured:
Assay type in all cases: functional
Aspergillus fumigatus [1] = experiment: Antifungal activity against azole-resistant Aspergillus fumigatus V34/78-CM3279 isolate from patient with hyper-immunoglobulin E syndrome by broth microdilution susceptibility test
In short: (§1)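 Broth microdilution per CLSI M38-A with modifications; agents tested: itraconazole, voriconazole, ravuconazole, posaconazole, amphotericin B. Clinical isolates stored as conidia in sterile distilled water, grown at 37°C on potato dextrose agar. Each strain tested at least three times on different days. Quality controls: A. flavus ATCC 204304 and A. fumigatus ATCC 204305.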

Aspergillus fumigatus [2] = experiment: Antifungal activity against azole-resistant Aspergillus fumigatus V34/75-CM3276 isolate from patient with hyper-immunoglobulin E syndrome by broth microdilution susceptibility test; in short: as §1
Aspergillus fumigatus [3] = experiment: Antifungal activity against azole-resistant Aspergillus fumigatus V34/77-CM3278 isolate from patient with hyper-immunoglobulin E syndrome by broth microdilution susceptibility test; in short: as §1
Aspergillus fumigatus [4] = experiment: Antifungal activity against azole-resistant Aspergillus fumigatus M03/669-CM2627 isolate from patient by broth microdilution susceptibility test; in short: as §1
Aspergillus fumigatus [5] = experiment: Antifungal activity against azole-resistant Aspergillus fumigatus V13/02-CM3271 isolate from patient with X-linked chronic granulomatous disease by broth microdilution susceptibility test; in short: as §1
Aspergillus fumigatus [6] = experiment: Antifungal activity against azole-resistant Aspergillus fumigatus V49/77-CM4050 isolate from patient with acute myeloid leukemia by broth microdilution susceptibility test; in short: as §1
Aspergillus fumigatus [7] = experiment: Antifungal activity against azole-resistant Aspergillus fumigatus V49/09-CM4023 isolate from patient with chronic obstructive pulmonary disease by broth microdilution susceptibility test; in short: as §1
Aspergillus fumigatus [8] = experiment: Antifungal activity against azole-resistant Aspergillus fumigatus V41/26-CM3820 isolate from patient with pulmonary fibrosis by broth microdilution susceptibility test; in short: as §1
Aspergillus fumigatus [9] = experiment: Antifungal activity against azole-resistant Aspergillus fumigatus V45/07-CM3819 isolate from patient with chronic granulomatous disease by broth microdilution susceptibility test; in short: as §1
Aspergillus fumigatus [10] = experiment: Antifungal activity against azole-resistant Aspergillus fumigatus V27/28-CM3273 isolate from patient by broth microdilution susceptibility test; in short: as §1
Aspergillus fumigatus [11] = experiment: Antifungal activity against azole-resistant Aspergillus fumigatus V34/76-CM3277 isolate from patient with hyper-immunoglobulin E syndrome by broth microdilution susceptibility test; in short: as §1
Aspergillus fumigatus [12] = experiment: Antifungal activity against azole-resistant Aspergillus fumigatus V48/27-CM3936 isolate from patient with acute myeloid leukemia by broth microdilution susceptibility test; in short: as §1
Aspergillus fumigatus [13] = experiment: Antifungal activity against azole-resistant Aspergillus fumigatus V28/78-CM3275 isolate from patient with acute myeloid leukemia by broth microdilution susceptibility test; in short: as §1
Aspergillus fumigatus [14] = experiment: Antifungal activity against azole-resistant Aspergillus fumigatus V13/03-CM3272 isolate from patient with X-linked chronic granulomatous disease by broth microdilution susceptibility test; in short: as §1

Row | SMILES | MIC (Aspergillus fumigatus [1]) [µg/mL] | MIC (Aspergillus fumigatus [2]) [µg/mL] | MIC (Aspergillus fumigatus [3]) [µg/mL] | MIC (Aspergillus fumigatus [4]) [µg/mL] | MIC (Aspergillus fumigatus [5]) [µg/mL] | MIC (Aspergillus fumigatus [6]) [µg/mL] | MIC (Aspergillus fumigatus [7]) [µg/mL] | MIC (Aspergillus fumigatus [8]) [µg/mL] | MIC (Aspergillus fumigatus [9]) [µg/mL] | MIC (Aspergillus fumigatus [10]) [µg/mL] | MIC (Aspergillus fumigatus [11]) [µg/mL] | MIC (Aspergillus fumigatus [12]) [µg/mL] | MIC (Aspergillus fumigatus [13]) [µg/mL] | MIC (Aspergillus fumigatus [14]) [µg/mL]
1 | C[C@@H]1[C@H](O)[C@@H](C)/C=C/C=C/C=C/C=C/C=C/C=C/C=C/[C@H](O[C@@H]2O[C@H](C)[C@@H](O)[C@H](N)[C@@H]2O)C[C@@H]2O[C@](O)(C[C@@H](O)C[C@@H](O)[C@H](O)CC[C@@H](O)C[C@@H](O)CC(=O)O[C@H]1C)C[C@H](O)[C@H]2C(=O)O [AMPHOTERICIN B] | 0.25 (≈ 0.271 µM) | 0.25 (≈ 0.271 µM) | 0.25 (≈ 0.271 µM) | 0.25 (≈ 0.271 µM) | 0.25 (≈ 0.271 µM) | 0.25 (≈ 0.271 µM) | 0.25 (≈ 0.271 µM) | 0.25 (≈ 0.271 µM) | 0.25 (≈ 0.271 µM) | 0.25 (≈ 0.271 µM) | 0.25 (≈ 0.271 µM) | 0.25 (≈ 0.271 µM) | 0.25 (≈ 0.271 µM) | 0.25 (≈ 0.271 µM)
2 | CC[C@@H]([C@H](C)O)n1ncn(-c2ccc(N3CCN(c4ccc(OC[C@@H]5CO[C@@](Cn6cncn6)(c6ccc(F)cc6F)C5)cc4)CC3)cc2)c1=O [POSACONAZOLE] | 0.5 (≈ 0.713 µM) | 0.5 (≈ 0.713 µM) | 0.5 (≈ 0.713 µM) | 0.5 (≈ 0.713 µM) | 1 (≈ 1.43 µM) | 1 (≈ 1.43 µM) | 4 (≈ 5.71 µM) | 0.5 (≈ 0.713 µM) | 1 (≈ 1.43 µM) | 1 (≈ 1.43 µM) | 0.5 (≈ 0.713 µM) | 4 (≈ 5.71 µM) | 0.5 (≈ 0.713 µM) | 1 (≈ 1.43 µM)
3 | C[C@@H](c1nc(-c2ccc(C#N)cc2)cs1)[C@](O)(Cn1cncn1)c1ccc(F)cc1F [RAVUCONAZOLE] | 4 (≈ 9.14 µM) | 4 (≈ 9.14 µM) | 4 (≈ 9.14 µM) | 4 (≈ 9.14 µM) | > 8 | 4 (≈ 9.14 µM) | 8 (≈ 18.3 µM) | 4 (≈ 9.14 µM) | 8 (≈ 18.3 µM) | 4 (≈ 9.14 µM) | 4 (≈ 9.14 µM) | 8 (≈ 18.3 µM) | 8 (≈ 18.3 µM) | > 8
4 | CCC(C)n1ncn(-c2ccc(N3CCN(c4ccc(OCC5COC(Cn6cncn6)(c6ccc(Cl)cc6Cl)O5)cc4)CC3)cc2)c1=O (stereo not given) [ITRACONAZOLE] | > 8 | > 8 | > 8 | > 8 | > 8 | > 8 | > 8 | > 8 | > 8 | > 8 | > 8 | > 8 | > 8 | > 8
5 | C[C@@H](c1ncncc1F)[C@](O)(Cn1cncn1)c1ccc(F)cc1F [VORICONAZOLE] | 2 (≈ 5.73 µM) | 4 (≈ 11.5 µM) | 2 (≈ 5.73 µM) | 4 (≈ 11.5 µM) | 2 (≈ 5.73 µM) | 4 (≈ 11.5 µM) | 4 (≈ 11.5 µM) | 4 (≈ 11.5 µM) | > 8 | 4 (≈ 11.5 µM) | 2 (≈ 5.73 µM) | 4 (≈ 11.5 µM) | 4 (≈ 11.5 µM) | 2 (≈ 5.73 µM)

— ChEMBL document CHEMBL1143828, “A new Aspergillus fumigatus resistance mechanism conferring in vitro cross-resistance to azole antifungals involves a combination of cyp51A alterations” (2007)
